According to PubChem BioAssay AID623898 (Johns Hopkins Ion Channel Center, 2012):
Several values for one entry are separate records, joined by “and”; a condition that tells them apart may be missing. Equal values may be shown once. Activity calls are given as the source filed them.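 The calls were made as follows: active = over 50% block of current through the KCNK9 TASK-3 potassium channel at 10 µM compound; inactive = the rest.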

What follows are compounds tested against Potassium channel subfamily K member 9 (Homo sapiens) (UniProt Q9NPC2) (assay: blockers of KCNK9 channel currents – cell-based, automated electrophysiology, HEK293, SAR follow-up (AID 623898)). Details: HEK293 KCNK9, QPatch automated patch clamp current.
Summary of the method: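 Test system – HEK293 cells with tetracycline-inducible stable human KCNK9 expression · Times – 5 min per concentration step · Measure – per-cell IC50 from Hill fit with unit slope, fractional current block · Compound – cumulative compound concentration series on each cell · Detection – automated whole-cell voltage clamp, current at -30 mV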

Potassium channel subfamily K member 9 (Homo sapiens), sequence (Q9NPC2 whole entry, looked up): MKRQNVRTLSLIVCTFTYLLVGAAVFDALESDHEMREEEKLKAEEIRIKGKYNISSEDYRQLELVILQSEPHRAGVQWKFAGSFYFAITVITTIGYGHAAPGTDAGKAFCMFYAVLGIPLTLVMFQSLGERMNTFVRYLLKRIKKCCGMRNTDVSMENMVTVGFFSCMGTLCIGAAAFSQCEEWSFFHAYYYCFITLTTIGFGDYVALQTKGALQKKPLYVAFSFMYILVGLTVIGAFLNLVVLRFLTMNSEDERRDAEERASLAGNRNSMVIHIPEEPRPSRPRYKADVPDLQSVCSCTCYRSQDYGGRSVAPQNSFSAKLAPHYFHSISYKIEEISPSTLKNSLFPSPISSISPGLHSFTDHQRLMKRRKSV

Row | Structure (SMILES) | IC50 | outcome
1 | Cc1cccc(C(=O)Nc2cccc(NC(=O)c3ccccc3OC(F)(F)F)c2)c1 | 0.99 µM | –
2 | COc1ccccc1NC(=O)c1cccc(NC(=O)C2CCCC2)c1 | 3.16 µM | –
3 | CCOc1ccccc1NC(=O)c1cccc(NC(=O)c2cccc(C(F)(F)F)c2)c1 | 2.1 µM | –
4 | CCOc1ccccc1NC(=O)c1cccc(NC(=O)CC2CCCCC2)c1 | 4.73 µM | –
5 | CCOc1ccccc1NC(=O)c1cccc(NC(=O)c2ccccc2C(F)(F)F)c1 | 0.52 µM | –
6 | C[C@@H](C1CCCCC1)n1c(-c2ccco2)n[nH]c1=S | 6.66 µM | –
7 | Cc1cccc(C(=O)Nc2cccc(NC(=O)c3ccco3)c2)c1 | 0.95 µM | –
8 | CC(CC1CC2CCC1C2)n1c(-c2ccco2)n[nH]c1=S (centres undefined) | 0.59 µM | –
9 | CC(C1CC2CCC1C2)n1c(-c2ccccc2Cl)n[nH]c1=S (centres undefined) | 0.95 µM | –
10 | COc1cccc(C(=O)Nc2cccc(NC(=O)c3ccccc3)c2)c1 | 0.42 µM | –
11 | CC(C1CC2CCC1C2)n1c(-c2ccoc2)n[nH]c1=S (centres undefined) | 0.94 µM | –
12 | Cc1cccc(C(=O)Nc2cccc(NC(=O)c3ccccc3C)c2)c1 | 0.48 µM | –
13 | COc1ccccc1NC(=O)c1cccc(NC(=O)c2ccccc2)c1 | 8.48 µM | –
14 | COc1cccc(-c2n[nH]c(=S)n2C(C)C2CC3CCC2C3)c1 (centres undefined) | 0.28 µM | –
15 | COc1ccc(-c2n[nH]c(=S)n2C(C)C2CC3CCC2C3)cc1 (centres undefined) | 0.33 µM | –
16 | COc1ccccc1C(=O)Nc1cccc(NC(=O)c2cccc(C)c2)c1 | 1.49 µM | –
17 | CC(C1CC2CCC1C2)n1c(-c2cccc(N(C)C)c2)n[nH]c1=S (centres undefined) | 1.72 µM | –
18 | C[C@@H]([C@@H]1CC2CC[C@H]1C2)n1c(-c2ccsc2)n[nH]c1=S | 0.41 µM and 0.68 µM | –
19 | O=C(Nc1cccc(NC(=O)c2ccc(C(F)(F)F)cc2)c1)c1ccccc1 | – | inactive
20 | Cc1ccccc1C(=O)Nc1cccc(NC(=O)c2ccccc2)c1 | 0.27 µM | –
21 | CCOc1ccccc1C(=O)Nc1cccc(NC(=O)c2cccc(C)c2)c1 | 0.38 µM | –
22 | CCOc1ccccc1C(=O)Nc1cccc(NC(=O)c2ccccc2OC)c1 | 0.18 µM | –
23 | C[C@H](C1CCCCC1)n1c(-c2ccsc2)n[nH]c1=S | 0.68 µM | –
24 | COc1ccccc1-c1n[nH]c(=S)n1C(C)C1CC2CCC1C2 (centres undefined) | 1.04 µM | –
25 | CCOc1ccccc1NC(=O)c1cccc(NC(=O)C2CCCCC2)c1 | 1.11 µM | –
26 | CCOc1ccccc1NC(=O)c1cccc(NC(=O)c2ccccc2)c1 | 2.14 µM | –
27 | C[C@H]([C@@H]1CC2CC[C@H]1C2)n1c(-c2ccsc2)n[nH]c1=S | – | inactive

Row | Structure (SMILES) | IC50 | outcome
28 | COc1ccccc1C(=O)Nc1cccc(NC(=O)c2ccccc2OC(F)(F)F)c1 | 0.6 µM | –
29 | Cc1cccc(-c2n[nH]c(=S)n2C(C)C2CC3CCC2C3)c1 (centres undefined) | 0.76 µM | –
30 | O=C(Nc1cccc(NC(=O)C2CCCCC2)c1)c1ccccc1 | 8.1 µM | –
31 | Cc1ccc(C(=O)Nc2cccc(NC(=O)c3ccccc3)c2)cc1 | – | inactive
32 | CC(C1CC2CCC1C2)n1c(-c2cccc(Cl)c2)n[nH]c1=S (centres undefined) | 0.96 µM | –
33 | O=C(Nc1cccc(NC(=O)c2ccccc2C(F)(F)F)c1)c1ccccc1 | 0.85 µM | –
34 | O=C(Nc1cccc(NC(=O)c2ccccn2)c1)c1ccccc1 | 6.1 µM | –
35 | C[C@@H]([C@@H]1CC2CC[C@H]1C2)n1c(-c2ccco2)n[nH]c1=S | 0.41 µM | –
36 | CC(C1CC2CCC1C2)n1c(-c2ccsc2)n[nH]c1=S (centres undefined) | 0.62 µM | –
37 | Cc1cccc(C(=O)Nc2cccc(NC(=O)c3cccc(C)c3)c2)c1 | 2.24 µM | –
38 | COc1ccccc1C(=O)Nc1cccc(NC(=O)c2ccccc2OC)c1 | 0.71 µM | –
39 | CC(C1CC2CCC1C2)n1c(-c2ccccc2)n[nH]c1=S (centres undefined) | 1.24 µM | –
40 | CC(C1CC2CCC1C2)n1c(-c2ccccc2F)n[nH]c1=S (centres undefined) | 0.25 µM | –
41 | C[C@H](C1CCCCC1)n1c(-c2ccco2)n[nH]c1=S | 0.51 µM | –
42 | COc1ccc(CCSc2nnc(-c3ccco3)n2C(C)C2CC3CCC2C3)cc1OC (centres undefined) | 5.48 µM | –
43 | Cc1cccc(C(=O)Nc2cccc(NC(=O)c3ccccc3OCC(C)C)c2)c1 | 2.52 µM | –
44 | CCOc1ccccc1NC(=O)c1cccc(NC(=O)c2ccccc2OC(F)(F)F)c1 | 1.49 µM | –
45 | CC(C)n1c(-c2ccco2)n[nH]c1=S | – | inactive
46 | CC(C1CC2CCC1C2)n1c(-c2ccco2)nn(CCc2ccncc2)c1=S (centres undefined) | 0.49 µM | –
47 | Cc1ccccc1-c1n[nH]c(=S)n1C(C)C1CC2CCC1C2 (centres undefined) | 0.96 µM | –
48 | CCOc1ccccc1NC(=O)c1cccc(NC(=O)c2cccc(C)c2)c1 | 2.38 µM | –
49 | CC(C1CC2CCC1C2)n1c(-c2ccco2)n[nH]c1=S (centres undefined) | 0.25 µM and 0.23 µM | –
50 | S=c1[nH]nc(-c2ccco2)n1CC1CCCCC1 | 3.78 µM | –
51 | CCOc1ccccc1C(=O)Nc1cccc(NC(=O)C2CCCC2)c1 | 0.49 µM | –
52 | CCOc1ccccc1C(=O)Nc1cccc(NC(=O)c2ccccc2C(F)(F)F)c1 | 0.25 µM | –
53 | COc1ccccc1C(=O)Nc1cccc(NC(=O)c2ccccc2C(C)C)c1 | 0.67 µM | –
54 | CCOc1ccccc1NC(=O)c1cccc(NC(=O)CC2CCCC2)c1 | 3.9 µM | –
